# Test results published in ChEMBL document CHEMBL1124865, “Synthesis and biological evaluation of a series of parenteral 3'-quaternary ammonium cephalosporins” (J Med Chem, 1990).
# Legend:
# Assay type in all cases: functional
# Escherichia coli [1] = test: Antibacterial activity against Escherichia coli TEM; details: Escherichia coli; read-out: MIC
# Escherichia coli [2] = test: In vivo efficacy against Escherichia coli infections in mice; details: Escherichia coli; read-out: MIC
# Streptococcus pneumoniae = test: Antibacterial activity against Streptococcus pneumoniae; details: Streptococcus pneumoniae; read-out: MIC
# Klebsiella pneumoniae [3] = test: Antibacterial activity against Klebsiella pneumoniae X26
# Serratia marcescens = test: Antibacterial activity against Serratia marcescens SE3
# Klebsiella pneumoniae [4] = test: microbe, parasite or virus in culture
# Pseudomonas aeruginosa [5] = test: In vivo efficacy against Pseudomonas aeruginosa infections in mice; details: Pseudomonas aeruginosa; read-out: MIC
# Pseudomonas aeruginosa [6] = test: In vivo efficacy against Pseudomonas aeruginosa infected mice treated at 1 hr and 5 hr post infection; details: Pseudomonas aeruginosa; read-out: ED50
# Staphylococcus aureus [7] = test: Antibacterial activity against penicillin G resistance Staphylococcus aureus
# Streptococcus pyogenes = test: Antibacterial activity against Streptococcus pyogenes; details: Streptococcus pyogenes; read-out: MIC
# Staphylococcus aureus [8] = test: In vivo efficacy against Staphylococcus aureus infections in mice
# Pseudomonas aeruginosa [9] = test: Antibacterial activity against Pseudomonas aeruginosa X528
# Staphylococcus aureus [10] = test: In vivo efficacy against Staphylococcus aureus infected mice treated at 1 hr and 5 hr post infection
# Enterobacter cloacae [11] = test: Antibacterial activity against Enterobacter cloacae 265A
# Escherichia coli [12] = test: In vivo efficacy against Escherichia coli infected mice treated at 1 hr and 5 hr post infection; details: Escherichia coli; read-out: ED50
# Escherichia coli [13] = test: Antibacterial activity against Escherichia coli EC14
# Enterobacter cloacae [14] = test: Antibacterial activity against Enterobacter cloacae EB5; details: Enterobacter cloacae; read-out: MIC
# Enterococcus faecium = test: Antibacterial activity against Enterococcus faecium; details: Enterococcus faecium; read-out: MIC
# Pseudomonas aeruginosa [15] = test: Antibacterial activity against Pseudomonas aeruginosa PS18
# Staphylococcus aureus [16] = test: Antibacterial activity against penicillin G susceptible Staphylococcus aureus
# Staphylococcus aureus [17] = test: In vitro relative hydrolysis rate against Staphylococcus aureus
# How it was run: (§1)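 Spectrophotometric hydrolysis at 265 nm, substrate exposed to partially purified cell-free β-lactamase preparations; rate expressed as percentage of the cephaloridine rate.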
# Enterobacter cloacae [18] = test: In vitro relative hydrolysis rate against Enterobacter Ia; how it was run: as §1
# Klebsiella pneumoniae [19] = test: In vitro relative hydrolysis rate against Klebsiella IV; how it was run: as §1
# Escherichia coli [20] = test: In vitro relative hydrolysis rate against Escherichia coli IIIa; how it was run: as §1
# Pseudomonas aeruginosa [21] = test: In vitro relative hydrolysis rate against Pseudomonas Id; how it was run: as §1
# Cavia porcellus = species on record: Cavia porcellus; test: In vitro relative anticholinergic potential in isolated guinea pig trachea
# How it was run: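 Guinea pig trachea in Krebs' solution at 37.5 °C, 95% O2/5% CO2, pH 7.4, 2 g resting tension. Cumulative carbachol log dose-response curve (3-fold steps) run before and 30 min after adding antagonist at 1 mM. […] Tukey test on log2 dose ratios.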
# [22] = Klebsiella pneumoniae, read-out: MIC
# [23] = Serratia marcescens, read-out: MIC
# [24] = Staphylococcus aureus, read-out: MIC
# [25] = Pseudomonas aeruginosa, read-out: MIC
# [26] = Staphylococcus aureus, read-out: ED50
# [27] = Enterobacter cloacae, read-out: MIC
# [28] = Escherichia coli, read-out: MIC
Structure (SMILES),MIC (Escherichia coli [1]) [µg/mL],MIC (Escherichia coli [2]) [µg/mL],MIC (Streptococcus pneumoniae) [µg/mL],MIC (Klebsiella pneumoniae [3]; [22]) [µg/mL],MIC (Serratia marcescens; [23]) [µg/mL],MIC (Klebsiella pneumoniae [4]; [22]) [µg/mL],MIC (Pseudomonas aeruginosa [5]) [µg/mL],ED50 (Pseudomonas aeruginosa [6]) [mg/kg],MIC (Staphylococcus aureus [7]; [24]) [µg/mL],MIC (Streptococcus pyogenes) [µg/mL],MIC (Staphylococcus aureus [8]; [24]) [µg/mL],MIC (Pseudomonas aeruginosa [9]; [25]) [µg/mL],ED50 (Staphylococcus aureus [10]; [26]) [mg/kg],MIC (Enterobacter cloacae [11]; [27]) [µg/mL],ED50 (Escherichia coli [12]) [mg/kg],MIC (Escherichia coli [13]; [28]) [µg/mL],MIC (Enterobacter cloacae [14]) [µg/mL],MIC (Enterococcus faecium) [µg/mL],MIC (Pseudomonas aeruginosa [15]; [25]) [µg/mL],MIC (Staphylococcus aureus [16]; [24]) [µg/mL],also measured
CO/N=C(\C(=O)N[C@@H]1C(=O)N2C(C(=O)[O-])=C(C[n+]3cccc(S(=O)(=O)O)c3)CS[C@H]12)c1csc(N)n1,0.5,0.06,0.06,0.125,0.25,64,64,41.6,8,0.06,4,8,> 10,> 128,0.08,0.06,0.5,> 128,32,4,
CO/N=C(\C(=O)N[C@@H]1C(=O)N2C(C(=O)[O-])=C(C[n+]3ccc4ccccc4c3)CS[C@H]12)c1csc(N)n1,0.03,0.015,0.015,0.015,0.06,2,8,9,1,< 0.008,1,2,0.4,8,0.04,0.015,0.06,128,4,1,Hydrolysis rate (Staphylococcus aureus [17]): 9.3; Hydrolysis rate (Enterobacter cloacae [18]): 0.3; Hydrolysis rate (Klebsiella pneumoniae [19]): 2.8; Hydrolysis rate (Escherichia coli [20]): 0.2; Hydrolysis rate (Pseudomonas aeruginosa [21]): 0.1
CO/N=C(\C(=O)N[C@@H]1C(=O)N2C(C(=O)[O-])=C(C[n+]3cccc(Cl)c3)CS[C@H]12)c1csc(N)n1,0.06,0.06,0.015,0.06,0.06,16,8,> 50,2,< 0.008,1,2,1.6,8,0.14,0.06,0.25,> 128,4,1,
CO/N=C(\C(=O)N[C@@H]1C(=O)N2C(C(=O)[O-])=C(C[n+]3ccc(CC(=O)NO)cc3)CS[C@H]12)c1csc(N)n1 (stereo in doubt; 11),,,,,,,,,,,,,,,,,,,,,Hydrolysis rate (Staphylococcus aureus [17]): 3.4; Hydrolysis rate (Enterobacter cloacae [18]): 0.4; ED50 (Staphylococcus aureus [10]): 4 mg/kg; Hydrolysis rate (Klebsiella pneumoniae [19]): 10.4; Hydrolysis rate (Escherichia coli [20]): 0.5; Hydrolysis rate (Pseudomonas aeruginosa [21]): 0.1
CO/N=C(\C(=O)N[C@@H]1C(=O)N2C(C(=O)[O-])=C(C[n+]3ccc(C(N)=S)cc3)CS[C@H]12)c1csc(N)n1,0.03,0.03,0.015,0.03,0.06,8,8,7.2,2,< 0.008,1,1,1.4,8,< 0.16,0.03,0.125,> 128,2,1,
CCC(CC)c1cc[n+](CC2=C(C(=O)[O-])N3C(=O)[C@@H](NC(=O)/C(=N\OC)c4csc(N)n4)[C@H]3SC2)cc1,0.06,0.125,0.015,0.03,0.5,8,64,11,4,< 0.008,4,16,2.5,16,0.5,0.125,0.5,> 128,64,2,
CO/N=C(\C(=O)N[C@@H]1C(=O)N2C(C(=O)[O-])=C(C[n+]3cc(C)cc(C)c3)CS[C@H]12)c1csc(N)n1,0.06,,0.03,0.03,0.125,8,,,2,< 0.008,,4,,8,,0.06,0.125,> 128,8,1,Hydrolysis rate (Staphylococcus aureus [17]): 6.1; Hydrolysis rate (Enterobacter cloacae [18]): 0.1; Hydrolysis rate (Klebsiella pneumoniae [19]): 1.5; Hydrolysis rate (Escherichia coli [20]): 0.5; Hydrolysis rate (Pseudomonas aeruginosa [21]): 0.1
CO/N=C(\C(=O)N[C@@H]1C(=O)N2C(C(=O)[O-])=C(C[n+]3cccc(CC(=O)O)c3)CS[C@H]12)c1csc(N)n1 (stereo in doubt; 14),0.06,0.06,0.015,,,,8,20,,0.015,,,,,0.09,,0.25,> 128,,,MIC (Klebsiella pneumoniae [3]): 0.03 µg/mL; MIC (Serratia marcescens): 0.125 µg/mL; MIC (Klebsiella pneumoniae [4]): 16 µg/mL; MIC (Staphylococcus aureus [7]): 2 µg/mL; MIC (Staphylococcus aureus [8]): 1 µg/mL; MIC (Pseudomonas aeruginosa [9]): 2 µg/mL; ED50 (Staphylococcus aureus [10]): 1.4 mg/kg; MIC (Enterobacter cloacae [11]): 16 µg/mL; MIC (Escherichia coli [13]): 0.06 µg/mL; MIC (Pseudomonas aeruginosa [15]): 8 µg/mL; MIC (Staphylococcus aureus [16]): 1 µg/mL
CO/N=C(\C(=O)N[C@@H]1C(=O)N2C(C(=O)[O-])=C(C[n+]3cccc4cc(O)ccc43)CS[C@H]12)c1csc(N)n1,0.03,0.03,< 0.008,< 0.008,0.5,4,8,29,2,< 0.008,1,8,1,16,0.04,0.03,0.5,128,8,1,
CO/N=C(\C(=O)N[C@@H]1C(=O)N2C(C(=O)[O-])=C(C[n+]3ccc4c(O)cccc4c3)CS[C@H]12)c1csc(N)n1,0.03,0.015,0.05,< 0.008,0.25,8,8,> 50,2,< 0.008,1,8,2,16,< 0.03,0.015,0.125,128,8,1,
CO/N=C(\C(=O)N[C@@H]1C(=O)N2C(C(=O)[O-])=C(C[n+]3ccccc3C)CS[C@H]12)c1csc(N)n1,0.5,0.06,0.5,0.25,1,32,64,12,16,0.25,2,32,2.7,128,< 0.16,0.25,2,> 128,64,16,
CO/N=C(\C(=O)N[C@@H]1C(=O)N2C(C(=O)[O-])=C(C[n+]3ccc4nc(C)n(C)c4c3)CS[C@H]12)c1csc(N)n1,0.015,,0.015,0.015,,2,,,,0.015,,2,,4,,0.015,,128,8,2,RAP (Cavia porcellus): 2
CO/N=C(\C(=O)N[C@@H]1C(=O)N2C(C(=O)[O-])=C(C[n+]3ccc4c(c3)ncn4C)CS[C@H]12)c1csc(N)n1,0.015,,0.008,0.015,,8,,,16,0.015,,1,,8,,0.015,,128,4,2,RAP (Cavia porcellus): 1
CO/N=C(\C(=O)N[C@@H]1C(=O)N2C(C(=O)[O-])=C(C[n+]3ccc4c(c3)nc(C)n4C)CS[C@H]12)c1csc(N)n1,0.008,,0.008,0.008,,2,,,,0.008,,4,,4,,0.008,,128,8,2,RAP (Cavia porcellus): 1
CO/N=C(\C(=O)N[C@@H]1C(=O)N2C(C(=O)[O-])=C(C[n+]3cccc4ccc(O)cc43)CS[C@H]12)c1csc(N)n1,0.125,0.06,0.06,0.03,0.5,4,16,> 50,8,0.03,4,16,4,8,0.05,0.06,0.25,> 128,32,4,
